{"source": "ChEMBL document CHEMBL1146885", "about": "“Antitumor agents. 254. Synthesis and biological evaluation of novel neo-tanshinlactone analogues as potent anti-breast cancer agents” (2006)", "format_in_all_cases": "functional", "conditions_in_all_cases": "read-out: ED50 (the source's name)", "key": {"MCF7": {"system": "MCF7", "experiment": "Cytotoxicity against human MCF7 cells expressing ER", "summary_of_the_method": "(§1)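 SRB growth-inhibition assay. Cells grown in RPMI-1640 with 25 mM HEPES, 0.25% sodium bicarbonate, 10% FBS and 100 µg/mL kanamycin. Freshly trypsinized cells seeded at 1500-7500 per well, with compound added from DMSO-diluted stock. After 3 days, attached cells fixed with cold 50% TCA, stained with 0.4% SRB, dye solubilized, A562 read. ED50 = concentration reducing growth 50%, mean of ≥3 independent determinations.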"}, "MDA-MB-231": {"system": "MDA-MB-231", "experiment": "Cytotoxicity against human MDA-MB-231 cells lacking ER", "summary_of_the_method": "as §1"}, "A-431": {"system": "A-431", "experiment": "Cytotoxicity against human A431 cells", "summary_of_the_method": "as §1"}, "KB": {"system": "KB", "experiment": "Cytotoxicity against human KB cells", "summary_of_the_method": "as §1"}, "ZR-75-1": {"system": "ZR-75-1", "experiment": "Cytotoxicity against human ZR-75-1 cells expressing ER", "summary_of_the_method": "as §1"}, "Hs-578T": {"system": "Hs-578T", "experiment": "Cytotoxicity against human HS 587-T cells lacking ER", "summary_of_the_method": "as §1"}, "SK-BR-3": {"system": "SK-BR-3", "experiment": "Cytotoxicity against human SK-BR-3 cells expressing HER2 and lacking ER", "summary_of_the_method": "as §1"}, "SW-620": {"system": "SW-620", "experiment": "Cytotoxicity against human SW620 cells", "summary_of_the_method": "as §1"}}, "data": [{"compound": "CCc1cccc2c1ccc1c3occc3c(=O)oc21", "values": [{"measurement": "EC50", "setting": "MCF7", "value": "> 10", "unit": "µg/mL"}, {"measurement": "EC50", "setting": "MDA-MB-231", "value": "> 10", "unit": "µg/mL"}]}, {"compound": "CC/C(=C(\\c1ccccc1)c1ccc(OCCN(C)C)cc1)c1ccccc1", "note": "[TAMOXIFEN]", "values": [{"measurement": "EC50", "setting": "A-431", "value": 7, "unit": "µg/mL"}, {"measurement": "EC50", "setting": "KB", "value": 9, "unit": "µg/mL"}, {"measurement": "EC50", "setting": "ZR-75-1", "value": 3.6, "unit": "µg/mL"}, {"measurement": "EC50", "setting": "Hs-578T", "value": 7, "unit": "µg/mL"}, {"measurement": "EC50", "setting": "SK-BR-3", "value": 5, "unit": "µg/mL"}, {"measurement": "EC50", "setting": "SW-620", "value": 4, "unit": "µg/mL"}, {"measurement": "EC50", "setting": "MCF7", "value": 5, "unit": "µg/mL"}, {"measurement": "EC50", "setting": "MDA-MB-231", "value": 8.5, "unit": "µg/mL"}]}, {"compound": "Cc1coc2c1c(=O)oc1c3ccccc3ccc21", "values": [{"measurement": "EC50", "setting": "ZR-75-1", "value": 4, "unit": "µg/mL"}, {"measurement": "EC50", "setting": "Hs-578T", "value": 7.5, "unit": "µg/mL"}, {"measurement": "EC50", "setting": "MCF7", "value": 4, "unit": "µg/mL"}, {"measurement": "EC50", "setting": "MDA-MB-231", "value": 10.3, "unit": "µg/mL"}]}, {"compound": "O=c1oc2c3ccccc3c(Cl)cc2c2occc12", "values": [{"measurement": "EC50", "setting": "A-431", "value": "> 10", "unit": "µg/mL"}, {"measurement": "EC50", "setting": "KB", "value": "> 10", "unit": "µg/mL"}, {"measurement": "EC50", "setting": "ZR-75-1", "value": "> 10", "unit": "µg/mL"}, {"measurement": "EC50", "setting": "SK-BR-3", "value": "> 10", "unit": "µg/mL"}, {"measurement": "EC50", "setting": "SW-620", "value": "> 10", "unit": "µg/mL"}, {"measurement": "EC50", "setting": "MCF7", "value": 7, "unit": "µg/mL"}]}, {"compound": "COc1cc2c3occc3c(=O)oc2c2ccccc12", "values": [{"measurement": "EC50", "setting": "A-431", "value": 9.5, "unit": "µg/mL"}, {"measurement": "EC50", "setting": "KB", "value": 9.5, "unit": "µg/mL"}, {"measurement": "EC50", "setting": "ZR-75-1", "value": 8.5, "unit": "µg/mL"}, {"measurement": "EC50", "setting": "SK-BR-3", "value": 4, "unit": "µg/mL"}, {"measurement": "EC50", "setting": "SW-620", "value": 4, "unit": "µg/mL"}, {"measurement": "EC50", "setting": "MCF7", "value": 3.4, "unit": "µg/mL"}]}, {"compound": "COc1cc2c3occ(C)c3c(=O)oc2c2ccccc12", "values": [{"measurement": "EC50", "setting": "A-431", "value": 9.5, "unit": "µg/mL"}, {"measurement": "EC50", "setting": "KB", "value": "> 10", "unit": "µg/mL"}, {"measurement": "EC50", "setting": "ZR-75-1", "value": "> 10", "unit": "µg/mL"}, {"measurement": "EC50", "setting": "SK-BR-3", "value": 8.6, "unit": "µg/mL"}, {"measurement": "EC50", "setting": "SW-620", "value": 9, "unit": "µg/mL"}, {"measurement": "EC50", "setting": "MCF7", "value": 5, "unit": "µg/mL"}]}, {"compound": "Cc1cccc2c1ccc1c3occ(C)c3c(=O)oc21", "values": [{"measurement": "EC50", "setting": "A-431", "value": "> 10", "unit": "µg/mL"}, {"measurement": "EC50", "setting": "KB", "value": "> 10", "unit": "µg/mL"}, {"measurement": "EC50", "setting": "ZR-75-1", "value": 0.25, "unit": "µg/mL"}, {"measurement": "EC50", "setting": "Hs-578T", "value": 16, "unit": "µg/mL"}, {"measurement": "EC50", "setting": "SK-BR-3", "value": 0.18, "unit": "µg/mL"}, {"measurement": "EC50", "setting": "SW-620", "value": "> 10", "unit": "µg/mL"}, {"measurement": "EC50", "setting": "MCF7", "value": 0.6, "unit": "µg/mL"}, {"measurement": "EC50", "setting": "MDA-MB-231", "value": 10, "unit": "µg/mL"}]}, {"compound": "O=c1oc2c(ccc3ccccc32)c2c1C(O)CO2", "note": "(stereo not drawn)", "values": [{"measurement": "EC50", "setting": "MCF7", "value": 12.5, "unit": "µg/mL"}]}, {"compound": "CCc1cccc2c1ccc1c3occ(C)c3c(=O)oc21", "values": [{"measurement": "EC50", "setting": "A-431", "value": "> 10", "unit": "µg/mL"}, {"measurement": "EC50", "setting": "KB", "value": "> 10", "unit": "µg/mL"}, {"measurement": "EC50", "setting": "ZR-75-1", "value": 0.18, "unit": "µg/mL"}, {"measurement": "EC50", "setting": "Hs-578T", "value": 10, "unit": "µg/mL"}, {"measurement": "EC50", "setting": "SK-BR-3", "value": 0.1, "unit": "µg/mL"}, {"measurement": "EC50", "setting": "SW-620", "value": "> 10", "unit": "µg/mL"}, {"measurement": "EC50", "setting": "MCF7", "value": 0.45, "unit": "µg/mL"}, {"measurement": "EC50", "setting": "MDA-MB-231", "value": 13.5, "unit": "µg/mL"}]}, {"compound": "O=c1oc2c3ccccc3ccc2c2occc12", "values": [{"measurement": "EC50", "setting": "MCF7", "value": "> 20", "unit": "µg/mL"}, {"measurement": "EC50", "setting": "MDA-MB-231", "value": 10.5, "unit": "µg/mL"}]}, {"compound": "Cc1coc2c1c(=O)oc1c3ccccc3c(Cl)cc21", "values": [{"measurement": "EC50", "setting": "A-431", "value": 8, "unit": "µg/mL"}, {"measurement": "EC50", "setting": "KB", "value": "> 10", "unit": "µg/mL"}, {"measurement": "EC50", "setting": "ZR-75-1", "value": 8.6, "unit": "µg/mL"}, {"measurement": "EC50", "setting": "SK-BR-3", "value": 4.5, "unit": "µg/mL"}, {"measurement": "EC50", "setting": "SW-620", "value": "> 10", "unit": "µg/mL"}, {"measurement": "EC50", "setting": "MCF7", "value": 5, "unit": "µg/mL"}]}, {"compound": "Cc1cccc2c1ccc1c3occc3c(=O)oc21", "values": [{"measurement": "EC50", "setting": "A-431", "value": 8.3, "unit": "µg/mL"}, {"measurement": "EC50", "setting": "KB", "value": "> 10", "unit": "µg/mL"}, {"measurement": "EC50", "setting": "ZR-75-1", "value": "> 10", "unit": "µg/mL"}, {"measurement": "EC50", "setting": "SK-BR-3", "value": 8.5, "unit": "µg/mL"}, {"measurement": "EC50", "setting": "SW-620", "value": "> 10", "unit": "µg/mL"}, {"measurement": "EC50", "setting": "MCF7", "value": 5.5, "unit": "µg/mL"}]}]}
